These results are taken from ChEMBL document CHEMBL4706649, “Design, synthesis and biological evaluation of new benzoxazolone/benzothiazolone derivatives as multi-target agents against Alzheimer's disease” (Eur J Med Chem, 2021).

The structures appear in SMILES notation. pIC50: −log10 of the molar value. Active and inactive are the calls of the source. No cut-off for these calls is given here.

Chain of Cholinesterase (Equus caballus) (P81908 whole entry): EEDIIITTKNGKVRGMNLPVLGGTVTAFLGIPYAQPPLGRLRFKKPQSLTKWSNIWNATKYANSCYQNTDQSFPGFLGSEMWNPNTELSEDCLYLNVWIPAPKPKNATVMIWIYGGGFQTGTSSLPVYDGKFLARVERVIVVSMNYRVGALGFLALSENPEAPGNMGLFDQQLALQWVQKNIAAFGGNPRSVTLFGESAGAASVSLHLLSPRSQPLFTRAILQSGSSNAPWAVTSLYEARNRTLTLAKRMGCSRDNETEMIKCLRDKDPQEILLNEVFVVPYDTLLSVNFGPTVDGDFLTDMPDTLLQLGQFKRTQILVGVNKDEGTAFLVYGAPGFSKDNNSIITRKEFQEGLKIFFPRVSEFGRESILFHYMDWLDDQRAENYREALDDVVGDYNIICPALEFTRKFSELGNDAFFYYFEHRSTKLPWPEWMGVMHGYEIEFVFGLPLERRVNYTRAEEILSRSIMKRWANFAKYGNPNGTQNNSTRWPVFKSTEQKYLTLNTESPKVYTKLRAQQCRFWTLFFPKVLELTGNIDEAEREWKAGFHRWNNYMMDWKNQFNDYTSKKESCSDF
Chain of Acetylcholinesterase (Electrophorus electricus) (O42275 24-633 limits assumed): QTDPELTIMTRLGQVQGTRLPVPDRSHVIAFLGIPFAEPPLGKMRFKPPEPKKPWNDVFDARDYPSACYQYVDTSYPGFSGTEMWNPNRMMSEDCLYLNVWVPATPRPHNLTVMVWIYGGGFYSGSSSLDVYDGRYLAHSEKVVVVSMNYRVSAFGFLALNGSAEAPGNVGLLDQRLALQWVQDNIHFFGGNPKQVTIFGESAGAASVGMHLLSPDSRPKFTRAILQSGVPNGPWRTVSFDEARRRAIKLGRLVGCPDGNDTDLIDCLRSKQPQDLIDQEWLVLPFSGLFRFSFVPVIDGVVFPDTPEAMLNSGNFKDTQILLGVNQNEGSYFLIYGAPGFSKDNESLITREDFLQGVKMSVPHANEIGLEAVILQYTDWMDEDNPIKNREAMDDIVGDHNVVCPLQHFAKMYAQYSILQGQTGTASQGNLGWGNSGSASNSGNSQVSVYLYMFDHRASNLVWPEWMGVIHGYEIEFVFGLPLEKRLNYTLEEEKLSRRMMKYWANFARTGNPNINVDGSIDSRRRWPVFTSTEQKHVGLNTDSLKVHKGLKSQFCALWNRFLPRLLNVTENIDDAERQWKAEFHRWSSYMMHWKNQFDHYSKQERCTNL
Chain of Acetylcholinesterase (Homo sapiens, UniProt P22303) (P22303 whole entry): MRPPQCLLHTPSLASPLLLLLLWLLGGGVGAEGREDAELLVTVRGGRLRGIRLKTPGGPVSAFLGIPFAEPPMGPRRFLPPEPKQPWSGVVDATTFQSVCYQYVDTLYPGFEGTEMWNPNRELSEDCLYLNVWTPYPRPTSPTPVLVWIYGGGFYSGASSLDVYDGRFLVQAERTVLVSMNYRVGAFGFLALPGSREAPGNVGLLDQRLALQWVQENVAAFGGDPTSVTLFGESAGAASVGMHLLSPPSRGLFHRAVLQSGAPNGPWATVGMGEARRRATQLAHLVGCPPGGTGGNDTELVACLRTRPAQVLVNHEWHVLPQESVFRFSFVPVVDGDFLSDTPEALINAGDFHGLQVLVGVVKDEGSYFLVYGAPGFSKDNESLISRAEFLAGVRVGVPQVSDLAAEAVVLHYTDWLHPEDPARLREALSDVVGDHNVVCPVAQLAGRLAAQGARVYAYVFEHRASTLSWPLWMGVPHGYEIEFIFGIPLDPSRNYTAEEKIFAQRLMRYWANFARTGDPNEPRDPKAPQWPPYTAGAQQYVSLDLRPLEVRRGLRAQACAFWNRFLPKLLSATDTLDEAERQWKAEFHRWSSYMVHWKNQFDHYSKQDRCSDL

For the first series, the target named is Acetylcholinesterase (Electrophorus electricus) (UniProt O42275). Briefly: Inhibition of electric eel AChE at 100 uM using acetylthiocholine iodide as substrate preincubated for 10 mins followed by substrate addition and measured for 10 mins by Ellman's method relative to control. The following applies: time 20.0 min. The method in brief:
(§1)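 Ellman single-concentration screen in 50 mM Tris-HCl pH 8.0 with DTNB (6.8 mM stock) and 1% DMSO. Enzyme solution 0.4 U/mL AChE or 0.8 U/mL BChE. Compound and enzyme preincubated 10 min at 25 °C, then ATI (10 mM stock) or BTI (30 mM stock) added. A412 followed for 10 min, blank-subtracted, % inhibition versus no-compound control. Triplicate.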
Background: DTNB colorimetry detects thiols as they appear.
By inhibition is commonly meant the percentage by which the read-out fell short of the control. A low value points to a weak effect. `Cn1c(=O)sc2cc(NC(=O)CCN3CCN(Cc4ccc(F)cc4)CC3)ccc21` gave an inhibition of 74%.
On the same count and under the same terms, in the case of `Cn1c(=O)sc2cc(C(=O)CCN3CCN(Cc4ccccc4)CC3)ccc21` it was 99%.

For another series, the target named is Acetylcholinesterase (Electrophorus electricus, UniProt O42275). Briefly: Inhibition of electric eel AChE using acetylthiocholine iodide as substrate preincubated for 10 mins followed by substrate addition and measured for 10 mins by Ellman's method.
Chain of Acetylcholinesterase (Electrophorus electricus, UniProt O42275) (O42275 whole entry): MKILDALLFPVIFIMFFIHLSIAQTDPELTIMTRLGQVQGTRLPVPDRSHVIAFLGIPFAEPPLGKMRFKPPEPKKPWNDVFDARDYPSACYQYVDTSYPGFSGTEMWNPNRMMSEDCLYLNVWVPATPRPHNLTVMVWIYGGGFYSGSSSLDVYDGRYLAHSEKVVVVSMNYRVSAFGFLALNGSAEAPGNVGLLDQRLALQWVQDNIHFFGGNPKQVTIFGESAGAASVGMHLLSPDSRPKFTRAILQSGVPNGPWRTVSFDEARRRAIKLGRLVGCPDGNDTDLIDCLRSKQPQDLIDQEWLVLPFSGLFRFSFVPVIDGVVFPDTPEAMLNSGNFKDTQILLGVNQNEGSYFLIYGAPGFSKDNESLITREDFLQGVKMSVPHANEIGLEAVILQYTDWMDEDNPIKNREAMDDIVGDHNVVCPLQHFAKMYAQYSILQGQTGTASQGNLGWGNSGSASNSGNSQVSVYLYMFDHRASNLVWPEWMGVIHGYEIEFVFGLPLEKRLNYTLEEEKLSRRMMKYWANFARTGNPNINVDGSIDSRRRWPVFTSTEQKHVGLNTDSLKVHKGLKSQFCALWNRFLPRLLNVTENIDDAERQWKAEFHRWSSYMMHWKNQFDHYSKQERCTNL
Settings: not given
Usually pIC50 stands for the negative decadic logarithm of the IC50, by convention in mol/L. `Cn1c(=O)sc2cc(NC(=O)CCN3CCN(Cc4ccc(F)cc4)CC3)ccc21` showed a negative-log IC50 (pIC50) of 5.15.
The same measure, in the same setting: in the case of `Cn1c(=O)sc2cc(C(=O)CCN3CCN(Cc4ccccc4)CC3)ccc21` it was 6.47.

For another series, the target named is Cholinesterase (Equus caballus) (UniProt P81908). Briefly: Inhibition of equine serum BChE at 100 uM using butyrylthiocholine iodide as substrate preincubated for 10 mins followed by substrate addition and measured for 10 mins by Ellman's method relative to control. As to conditions: time 20.0 min. The gist of the method:
as §1
`Cn1c(=O)sc2cc(NC(=O)CCN3CCN(Cc4ccc(F)cc4)CC3)ccc21` showed an inhibition of 52%.
The same measure, in the same setting: with `Cn1c(=O)sc2cc(C(=O)CCN3CCN(Cc4ccccc4)CC3)ccc21` the figure was below 10%.

In a further series the target is Cholinesterase (Equus caballus, UniProt P81908). Briefly: Inhibition of equine serum BChE using butyrylthiocholine iodide as substrate preincubated for 10 mins followed by substrate addition and measured for 10 mins by Ellman's method.
Chain of Cholinesterase (P81908 whole entry): as the sequence (P81908 whole entry) above
Settings: not given
The method in brief:
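BChE (0.8 U/mL solution) preincubated with inhibitor 10 min at 25 °C in Tris-HCl pH 8.0 with DTNB and 1% DMSO, then BTI (30 mM stock) added. A412 read over 10 min, blank-corrected. IC50 from log[inhibitor] versus % inhibition. Triplicate, mean ± SD.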
`Cn1c(=O)sc2cc(NC(=O)CCN3CCN(Cc4ccc(F)cc4)CC3)ccc21` gave a negative-log IC50 (pIC50) of 4.42.

Another series concerns the target Acetylcholinesterase (Homo sapiens, UniProt P22303). Description: Inhibition of recombinant human AChE expressed in HEK293 cells using acetylthiocholine iodide as substrate preincubated for 10 mins followed by substrate addition and measured for 10 mins by Ellman's method.
Settings: not given
`Cn1c(=O)sc2cc(C(=O)CCN3CCN(Cc4ccccc4)CC3)ccc21`: the pIC50 is 6.34.

For another series, the species on record is Homo sapiens. Description: Reversible inhibition of recombinant human BChE assessed as residual activity at 0.1 times IC50 using butyrylthiocholine iodide as substrate preincubated for 30 mins followed by 100-fold dilution in presence of substrate and measured after 15 mins by Ellman's method relative to control. As to conditions: time 45.0 min.
For `COc1cc2c(cc1OC)C(=O)C(CC1CCN(Cc3ccccc3)CC1)C2` (centres undefined), the Activity is 95.4%.

The species named for the next series is Homo sapiens. Description: Reversible inhibition of recombinant human BChE assessed as residual activity at IC50 using butyrylthiocholine iodide as substrate preincubated for 30 mins followed by 100-fold dilution in presence of substrate and measured after 15 mins by Ellman's method relative to control. As to conditions: time 45.0 min.
For the molecule `COc1cc2c(cc1OC)C(=O)C(CC1CCN(Cc3ccccc3)CC1)C2` (centres undefined), the Activity was 90.2%.

Tested on in the next series: not listed separately
Description: Antioxidant activity assessed as trolox equivalent of AAPH radical scavenging activity at 10 uM measured every min for 90 mins by ORAC-FL assay. It counts as functional.
Settings: not given
The method in brief:
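ORAC-FL in 75 mM phosphate buffer pH 7.4. Sample and fluorescein (150 nM final) preincubated 15 min at 37 °C, then AAPH (12 mM final) added. Fluorescence (ex 485/em 535 nm) read each minute for 90 min. Net AUC after blank subtraction, converted to Trolox equivalents from a Trolox curve (0.5–8, final; Trolox = 1). Duplicate wells, three independent assays.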
On to `Cn1c(=O)sc2cc(NC(=O)CCN3CCN(Cc4ccc(F)cc4)CC3)ccc21`, for which the Activity was found to be 4.1 equiv.
Still for that read-out and setting: with `Cn1c(=O)sc2cc(C(=O)CCN3CCN(Cc4ccccc4)CC3)ccc21` the figure was 3.7 equiv.

For a further series, the system named is THP-1. Briefly: Antiinflammatory activity in LPS-induced human THP-1 cells assessed as reduction in IL1beta release at 10 uM peincubated for 1 hr followed by LPS stimulation and measured after 24 hrs by EIA. The following applies: time 25.0 hrs. The class given is functional, cell-based. The method in brief:
(§2)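 THP-1 cells grown in RPMI 1640 with 10% FCS, penicillin and streptomycin at 37 °C, 5% CO2, then plated overnight at 4×10⁴ cells/well. Test compound added 1 h before 100 ng/ml E. coli O111:B4 LPS; 24 h incubation. Untreated and LPS-only controls. […]; cytokine read by EIA at 450 nm against a standard curve. At least triplicate.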
As to `COc1cc2c(cc1OC)C(=O)C(CC1CCN(Cc3ccccc3)CC1)C2` (centres undefined), the outcome was Active.
Same read-out and setting: with `Cn1c(=O)sc2cc(C(=O)CCN3CCN(Cc4ccccc4)CC3)ccc21` the entry was “Active”.

The subject of the next series is THP-1. Briefly: Antiinflammatory activity in LPS-induced human THP-1 cells assessed as reduction in IL6 release at 10 uM peincubated for 1 hr followed by LPS stimulation and measured after 24 hrs by EIA. It counts as functional, cell-based. As to conditions: time 25.0 hrs. The method in brief:
as §2
As for `COc1cc2c(cc1OC)C(=O)C(CC1CCN(Cc3ccccc3)CC1)C2` (centres undefined), the result was Active.
With `Cn1c(=O)sc2cc(C(=O)CCN3CCN(Cc4ccccc4)CC3)ccc21`, the outcome was Active.

In a further series the test system is THP-1. Briefly: Antiinflammatory activity in LPS-induced human THP-1 cells assessed as reduction in TNFalpha release at 10 uM peincubated for 1 hr followed by LPS stimulation and measured after 24 hrs by EIA. It counts as functional, cell-based. As to conditions: time 25.0 hrs. The method in brief: as §2
`COc1cc2c(cc1OC)C(=O)C(CC1CCN(Cc3ccccc3)CC1)C2` (centres undefined): the result was Active.
Same read-out and setting: in the case of `Cn1c(=O)sc2cc(C(=O)CCN3CCN(Cc4ccccc4)CC3)ccc21` it was “Active”.

A further series concerns THP-1. Briefly: Antiinflammatory activity in LPS-induced human THP-1 cells assessed as reduction in nitric oxide release at 10 uM peincubated for 1 hr followed by LPS stimulation and measured after 24 hrs by ELISA. The class given is functional, cell-based. As to conditions: time 25.0 hrs. The method in brief: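 THP-1 cells plated overnight at 4×10⁴ cells/well, given test compound 1 h before 100 ng/ml LPS (E. coli O111:B4), then incubated 24 h. Cell-free supernatants stored at −20 °C, then NO measured by ELISA kit (sensitivity 1,12 […]) from a standard curve. Untreated cells as negative control, LPS-only as positive control. At least triplicate.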
(In general: In an ELISA, binding on a coated surface is turned into a signal by an enzyme label.)
With `COc1cc2c(cc1OC)C(=O)C(CC1CCN(Cc3ccccc3)CC1)C2` (centres undefined), the outcome was Active.
On the same count and under the same terms, with `Cn1c(=O)sc2cc(C(=O)CCN3CCN(Cc4ccccc4)CC3)ccc21` the entry was “Active”.

For a further series, the target named is Amyloid-beta precursor protein (Homo sapiens) (UniProt P05067). Briefly: Inhibition of amyloid beta (1 to 42) (unknown origin) self-induced aggregation at 50 uM by Thioflavin T based fluorometric assay relative to control.
Chain of Amyloid-beta precursor protein (Homo sapiens) (P05067 whole entry): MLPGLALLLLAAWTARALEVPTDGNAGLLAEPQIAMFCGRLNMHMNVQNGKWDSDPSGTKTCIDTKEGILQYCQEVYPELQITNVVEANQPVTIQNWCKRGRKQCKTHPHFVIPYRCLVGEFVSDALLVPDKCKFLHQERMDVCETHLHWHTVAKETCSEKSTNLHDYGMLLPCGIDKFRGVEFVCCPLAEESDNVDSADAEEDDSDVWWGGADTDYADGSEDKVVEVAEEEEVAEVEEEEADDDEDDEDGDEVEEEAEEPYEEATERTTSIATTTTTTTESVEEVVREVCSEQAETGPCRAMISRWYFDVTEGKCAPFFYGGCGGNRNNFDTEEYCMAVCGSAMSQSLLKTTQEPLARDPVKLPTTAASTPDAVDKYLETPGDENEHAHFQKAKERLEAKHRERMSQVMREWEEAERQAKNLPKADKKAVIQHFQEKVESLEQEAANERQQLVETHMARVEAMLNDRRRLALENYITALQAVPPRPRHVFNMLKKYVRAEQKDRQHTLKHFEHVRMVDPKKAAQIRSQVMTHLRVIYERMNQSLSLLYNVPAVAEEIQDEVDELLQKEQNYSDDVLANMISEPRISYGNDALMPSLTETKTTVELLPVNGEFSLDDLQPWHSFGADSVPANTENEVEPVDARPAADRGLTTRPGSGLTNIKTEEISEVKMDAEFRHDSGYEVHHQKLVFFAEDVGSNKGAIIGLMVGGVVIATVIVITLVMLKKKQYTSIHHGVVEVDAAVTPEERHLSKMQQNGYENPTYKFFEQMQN
Settings: not given
The gist of the method: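 Thioflavin T fluorometric assay of Aβ1-42 self-aggregation, with inhibitor and Aβ42 both at 50 (equimolar). Samples dissolved in DMSO. Result given as % inhibition, mean of two independent experiments each run in triplicate.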
`O=S1(=O)OC(c2ccc(O)cc2)(c2ccc(O)cc2)c2ccccc21` showed an inhibition of 32.2%.
Molecule `Cn1c(=O)sc2cc(C(=O)CCN3CCN(Cc4ccccc4)CC3)ccc21` showed an inhibition of 57.5%.

Tested on in a further series: not listed separately
Briefly: Induction of apoptosis in mouse 3T3 cells assessed as necrotic cells at 10 uM measured after 24 hrs by Annexin V-FITC/propidium iodide staining based flow cytometry (reference value: 0%). The class given is cell-based. As to conditions: 3t3, 24 h. The method in brief:
(§3)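 3T3 fibroblasts exposed to compound for 24 h, with untreated cells as negative control. Cells trypsinized, PBS-washed, stained with Annexin V-FITC and PI by kit protocol, then analysed by flow cytometry. Populations: live (Annexin−/PI−), early apoptotic (Annexin+/PI−), late apoptotic (Annexin+/PI+) and dead (Annexin−/PI+). Percentages given as mean ± SD.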
(Flow cytometry measures light scatter and fluorescence of single cells or particles in a stream.)
For the molecule `Cn1c(=O)sc2cc(C(=O)CCN3CCN(Cc4ccccc4)CC3)ccc21`, the Activity was 0.4%.

Tested on in another series: not listed separately
Briefly: Induction of apoptosis in mouse 3T3 cells assessed as late apoptotic cells at 10 uM measured after 24 hrs by Annexin V-FITC/propidium iodide staining based flow cytometry (reference value: 0.1 to 0.13%). It counts as cell-based. As to conditions: 3t3, 24 h. The method in brief:
as §3
On to `Cn1c(=O)sc2cc(C(=O)CCN3CCN(Cc4ccccc4)CC3)ccc21`, for which the Activity was 0.1%.

Tested on in another series: not listed separately
Description: Induction of apoptosis in mouse 3T3 cells assessed as viable cells at 10 uM measured after 24 hrs by Annexin V-FITC/propidium iodide staining based flow cytometry (reference value: 98.83 to 99%). The class given is cell-based. As to conditions: read-out: Activity. The gist of the method: as §3
Take `Cn1c(=O)sc2cc(C(=O)CCN3CCN(Cc4ccccc4)CC3)ccc21`: the viability at 24 h, 10 µM came out at 98.3%.

Tested on in a further series: not listed separately
Description: Induction of apoptosis in mouse 3T3 cells assessed as early apoptotic cells at 10 uM measured after 24 hrs by Annexin V-FITC/propidium iodide staining based flow cytometry (Rvb <= 0.97%). The class given is cell-based. The following applies: 3t3, 24 h. The gist of the method: as §3
On to `Cn1c(=O)sc2cc(C(=O)CCN3CCN(Cc4ccccc4)CC3)ccc21`, for which the Activity is 1.03%.

Tested on in the next series: not listed separately
Description: Cytotoxicity against mouse 3T3 cells assessed as cell viability at 0.1 uM measured after 24 hrs by MTT assay relative to control. It counts as cell-based. The following applies: read-out: Activity. The gist of the method:
(§4)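 3T3 fibroblasts (ATCC CCL92) grown as adherent monolayers in DMEM with 10% inactivated FBS, 2 mM L-glutamine and penicillin/streptomycin at 37 °C, 5% CO2. Cells exposed to compounds for 24 h. MTT added for 4 h, formazan dissolved in SDS for 24 h, OD read at 570 nm. Viability given as % of untreated OD; at least triplicate, mean ± SD.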
Take `Cn1c(=O)sc2cc(C(=O)CCN3CCN(Cc4ccccc4)CC3)ccc21`: the viability at 24 h, 0.1 µM is 102%.

Tested on in the next series: not listed separately
Description: Cytotoxicity against mouse 3T3 cells assessed as cell viability at 1 uM measured after 24 hrs by MTT assay relative to control. It counts as cell-based. The following applies: read-out: Activity. The method in brief: as §4
As to `Cn1c(=O)sc2cc(C(=O)CCN3CCN(Cc4ccccc4)CC3)ccc21`, the viability at 24 h, 1 µM is 99.3%.

Tested on in a further series: not listed separately
Description: Cytotoxicity against mouse 3T3 cells assessed as cell viability at 10 uM measured after 24 hrs by MTT assay relative to control. It counts as cell-based. As to conditions: read-out: Activity. The gist of the method:
as §4
On to `Cn1c(=O)sc2cc(C(=O)CCN3CCN(Cc4ccccc4)CC3)ccc21`, for which the viability at 24 h, 10 µM worked out at 92.6%.
